Experimental data collected from several papers.
Each line is one published result; the experiments were not run side by side.
LRRK2: Leucine-rich repeat serine/threonine-protein kinase 2 (LRRK2, Homo sapiens, UniProt Q5S007)
LRRK2 G2019S: Leucine-rich repeat serine/threonine-protein kinase 2 (LRRK2, Homo sapiens, UniProt Q5S007, G2019S)

SMILES | target | read-out | mode | method | concentration | measurement | value
C1=C/COCc2cc(ccc2OCCN2CCCC2)Nc2nccc(n2)-c2cccc(c2)COC/1 | LRRK2 | binding |  |  | 0.1 µM | remaining binding | 100%
Cc1cc(S(=O)(=O)N[C@H]2CC[C@H](CN3CCN(c4ccc(C5CCC(=O)NC5=O)cc4F)CC3)CC2)ccc1Nc1ncc(C(F)(F)F)c(N2CCC[C@](C)(O)C2)n1 (stereo partly drawn) | LRRK2 G2019S | binding |  | competition with immobilised ligand | 1 µM | remaining binding | 4%
CC(C)S(=O)(=O)c1ccc2nccc(Nc3ccc4sc(C5CCCC5)nc4c3)c2c1 | LRRK2 | enzyme activity | inhibitor |  | 1 µM | activity vs control | 120%
C[C@]1(O)CCCN(c2nc(Nc3ccc(S(=O)(=O)N[C@H]4CC[C@H](CN5CCN(c6ccc(C7CCC(=O)NC7=O)cc6F)CC5)CC4)cc3F)ncc2C(F)(F)F)C1 (stereo partly drawn) | LRRK2 | binding |  | competition with immobilised ligand | 1 µM | remaining binding | 97%
COc1ccc2[nH]c3c4[nH]c5ccc(OC)cc5c4c4c(c3c2c1)C(=O)NC4=O | LRRK2 G2019S | binding |  |  | 1 µM | remaining binding | 2.6%
CNS(=O)(=O)c1ccc(Nc2ncc(C(F)(F)F)c(N3CCC[C@](C)(O)C3)n2)c(C)c1 | LRRK2 G2019S | binding |  | competition with immobilised ligand | 1 µM | remaining binding | 13%
Cc1ccc(NC(=O)c2ccnc(C(F)(F)F)c2)cc1-c1cc(OCCO)nc(N2CCOCC2)c1 | LRRK2 G2019S | binding |  |  | 1 µM | remaining binding | 100%
CCCCC(=O)Nc1ccc(-c2ccc3ncn(CCC)c(=O)c3c2)cn1 | LRRK2 G2019S | binding |  | competition with immobilised ligand | 0.5 µM | remaining binding | 100%
C[C@H]1CC[C@H](n2c3cnccc3c3cnc(Nc4ccc5c(n4)CCN(C(=O)CO)C5)nc32)CC1 | LRRK2 | cell-free assay |  |  | 1 µM | remaining signal | 28%
C#Cc1cc(-c2cc(Nc3nc(N[C@@H](C)c4ccc(F)cn4)ncc3Cl)n[nH]2)ccc1C=O | LRRK2 G2019S | enzyme activity | inhibitor |  | 0.2 µM | inhibition | 23%
CN1CCN(C(=O)c2ccc(NC(=O)Nc3ccc(N(C)c4ccnc(Nc5ccc(CS(C)(=O)=O)cc5)n4)cc3)cc2)CC1 | LRRK2 | binding |  |  | 1 µM | remaining binding | 74%
C=CC(=O)N1CCC[C@@H](n2nc(-c3ccc(Oc4ccccc4)cc3)c3c(N)ncnc32)C1 | LRRK2 G2019S | enzyme activity | inhibitor |  | 1 µM | inhibition | 23%
